Reference: ChEMBL document CHEMBL1154144, “Semisynthesis and antiplasmodial activity of the quinoline alkaloid aurachin E” (J Nat Prod, 2008)
Values after ≈ are worked out from the molar mass of the structure shown. Active and inactive are the calls of the source. No cut-off for these calls is given here.

Tests used:
Plasmodium falciparum [1] = test: Antiplasmodial activity against Plasmodium falciparum D6 clone after 48 hrs; type: functional, organism-based; details: D6, 48 h
[2] = Inhibition of respiration in bovine heart submitochondrial particles assessed as NADH oxidation; type: functional, Bos taurus
L929 = test: Cytotoxicity against mouse L929 cells after 5 days by MTT assay; type: cell-based; details: L929, 120 h
Method in brief: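 L929 mouse fibroblasts were exposed to serial compound dilutions, and metabolic activity was read by MTT after 5 days.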

Plasmodium falciparum [3] = test: Antiplasmodial activity against Plasmodium falciparum W2 after 48 hrs; type: functional, organism-based; details: W2, 48 h
Plasmodium berghei [4] = test: Antimalarial activity against Plasmodium berghei infected in mice (Mus musculus) at 100 mg/kg; type: functional
Plasmodium berghei [5] = test: Antimalarial activity against Plasmodium berghei infected in mice (Mus musculus)

| IC50 (Plasmodium falciparum [1]) [µg/mL] | IC50 [2] [µg/mL] | IC50 (Plasmodium falciparum [3]) [µg/mL] | SMILES | IC50 (L929) [µg/mL] | Activity (Plasmodium berghei [4]) | ED90 (Plasmodium berghei [5]) [mg/kg] |
| --- | --- | --- | --- | --- | --- | --- |
| > 12 | 0.028 (≈ 0.0708 µM) | > 12 | CC(C)=CCC/C(C)=C/CCC(C)(O)C1Cc2c(c(C)[n+]([O-])c3ccccc23)O1 (stereo not drawn) [AURACHIN A] | 1.4 (≈ 3.54 µM) | – | – |
| 0.078 (≈ 0.206 µM) | 0.014 (≈ 0.0369 µM) | 0.036 (≈ 0.0949 µM) | CC(C)=CCC/C(C)=C/CC/C(C)=C/Cc1c(O)c(C)[n+]([O-])c2ccccc12 [AURACHIN B] | 3.2 (≈ 8.43 µM) | – | – |
| 0.25 (≈ 0.688 µM) | 0.018 (≈ 0.0495 µM) | 0.37 (≈ 1.02 µM) | CC(C)=CCC/C(C)=C/CC/C(C)=C/Cc1c(C)[nH]c2ccccc2c1=O [AURACHIN D] | 1.3 (≈ 3.58 µM) | – | – |
| 0.0004 (≈ 0.000989 µM) | 1.1 (≈ 2.72 µM) | 0.013 (≈ 0.0321 µM) | CC(C)=CCC/C(C)=C/CC/C(C)=C/Cc1c(C)n2c(=O)[nH]c3cccc(c1=O)c32 [AURACHIN E] | 25 (≈ 61.8 µM) | inactive | – |
| – | > 8.1 | – | CCN(CC)CCCC(C)Nc1ccnc2cc(Cl)ccc12 (stereo not drawn) [CHLOROQUINE] | 14 (≈ 43.8 µM) | – | 2.8 |

| SMILES | IC50 (Plasmodium falciparum [1]) [µg/mL] | IC50 [2] [µg/mL] | IC50 (Plasmodium falciparum [3]) [µg/mL] | IC50 (L929) [µg/mL] | Activity (Plasmodium berghei [4]) | ED90 (Plasmodium berghei [5]) [mg/kg] |
| --- | --- | --- | --- | --- | --- | --- |
| C[C@@H]1CC[C@H]2[C@@H](C)C(=O)O[C@@H]3O[C@@]4(C)CC[C@@H]1[C@]32OO4 [ARTEMISININ] | 0.0011 (≈ 0.0039 µM) | > 8.1 | 0.00043 (≈ 0.00152 µM) | > 40 | – | – |
| CC(C)=CCC/C(C)=C/CC/C(C)=C/Cc1c(C)n(O)c2ccccc2c1=O [AURACHIN C] | 0.0009 (≈ 0.00237 µM) | 0.016 (≈ 0.0422 µM) | 0.026 (≈ 0.0685 µM) | 1.8 (≈ 4.74 µM) | – | – |
